Measured values taken from publication PMC11780632 (Bioinformatics and Biology Insights, 2025).
Values after ≈ are worked out from the molar mass of the structure shown.

What was measured:
S. aureus ATCC 25923 [1] = assay: Radial diffusion assay; assay type: cell-based, Staphylococcus aureus; details: RDA, Mueller-Hinton agar, 1 × 10^6 CFU/mL, 24 hours at 37°C, done 3 times
E. coli ATCC 25922 = assay: MIC and MBC, micro-broth dilution; assay type: cell-based; details: Escherichia coli, ATCC25922, 24 h
Procedure, shortened: (§1)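 Strains were grown aerobically for 24 h at 37°C. Two-fold serial dilutions of test peptide were made in 96-well plates, and an equal volume of bacterial suspension at 1 × 10⁶ CFU/mL was added. Plates were incubated for 24 h at 37°C, with gentamicin as control. MIC was taken as the lowest concentration preventing growth.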

S. aureus ATCC 25923 [2] = assay: MIC and MBC, micro-broth dilution; assay type: cell-based; details: Staphylococcus aureus, ATCC25923, 24 h
Procedure, shortened: as §1

A. baumannii ATCC 19606 = assay: MIC and MBC, micro-broth dilution; assay type: cell-based; details: Acinetobacter baumannii, ATCC19606, 24 h
Procedure, shortened: as §1

P. aeruginosa ATCC 27853 = assay: MIC and MBC, micro-broth dilution; assay type: cell-based; details: Pseudomonas aeruginosa, ATCC27853, 24 h
Procedure, shortened: as §1

- MIC (E. coli ATCC 25922): 1000 µM (≈ 478 µg/mL)
- MIC (S. aureus ATCC 25923 [2]): 2000 µM (≈ 955 µg/mL)
- MIC (A. baumannii ATCC 19606): 8000 µM (≈ 3820 µg/mL)
- MIC (P. aeruginosa ATCC 27853): 4000 µM (≈ 1910 µg/mL)
Structure (SMILES): CNC(C)C1CCC(N)C(OC2C(N)CC(N)C(OC3OCC(C)(O)C(NC)C3O)C2O)O1 (centres unmarked) [Gentamicin, gentamicin]
- diameter of the inhibition zone (S. aureus ATCC 25923 [1]): 26 mm
